Assay results from different studies.
Compare with care: the assays were run in different laboratories.
Effect on: metabolic stability
Species: human
Matrix: liver microsomes

Compound | concentration | pH | microsomal CLint
C[C@H]1[C@@H](C(=O)NCc2nc(-c3ccc(C#N)cc3)cs2)CCCN1C(=O)[C@H]1CCC(=O)O1 | 0.5 µM |  | 8 µL/min/mg
CC1(C)NC(=O)N(c2ccc(F)c(F)c2)C1=O |  |  | < 7 µL/min/mg
CCOc1ccc(Nc2c3c(nc4ccccc24)CCC3)cc1 | 0.5 µM |  | 37 µL/min/mg
Cc1ccc(Nc2cnnc3ccc(-c4ccc(N5CCN(C)CC5)cc4)cc23)cn1 |  |  | 36 µL/min/mg
O=c1c2c([nH]c3cc(Oc4cccc(OC(F)(F)F)c4)ccc13)CCCC2 | 1 µM | pH 7.4 | 1.66 µL/min/mg
COc1ccc(Cn2cc(CO[C@@H]3O[C@H]4[C@H](OC[C@H]4O)[C@H]3O)nn2)cc1 |  |  | < 14.4 µL/min/mg
O=c1c2c([nH]c3cc(Oc4ccc(OC(F)(F)F)cc4)c(F)cc13)CCCC2 | 1 µM | pH 7.4 | 72.5 µL/min/mg
O=C(NCc1nc(-c2ccc(C(F)(F)F)cc2)cs1)[C@H]1CCCN(C(=O)COCCN2CCCCC2)C1 | 0.5 µM |  | 21 µL/min/mg
O=c1c2ccc(Oc3ccc(OC(F)(F)F)cc3)cc2[nH]c2ccc(Cl)c(F)c12 | 1 µM | pH 7.4 | 9.02 µL/min/mg
Cc1ccc(N(c2ccc(NC(=O)CN(C)c3ccccc3N3CCCC3=O)cn2)C(C)C)cc1 |  |  | 270 µL/min/mg
CC(C)(C)OC(=O)N1CCC(Oc2ccc3c(=O)c4c(F)cc(Cl)cc4[nH]c3c2)C1 (stereo not shown) | 1 µM | pH 7.4 | 17.3 µL/min/mg
COCC(=O)N1CCC[C@H](C(=O)NCc2nc(-c3cncnc3)cs2)C1 | 0.5 µM |  | < 7 µL/min/mg
CC1(C)NC(=O)N(c2ccc3c(c2)OC(F)(F)O3)C1=O |  |  | < 7 µL/min/mg
Cc1[nH]c(C)c(S(=O)(=O)Nc2ccc(C(F)(F)F)c(Cl)c2)c1C(=O)N(C)C |  |  | 79 µL/min/mg
COCC(=O)N1CCC[C@H](C(=O)NCc2nc(-c3ccc(F)cc3)cs2)C1 | 0.5 µM |  | 14 µL/min/mg
Cc1ccc(Oc2ccc(NC(=O)CN(C)c3ccccc3N3CCCC3=O)cc2)cc1 |  |  | 383 µL/min/mg
N[C@@H](COCC(=O)N1CCC[C@H](C(=O)NCc2nc(-c3ccc(C(F)(F)F)cc3)cs2)C1)c1ccccc1 | 0.5 µM |  | 65 µL/min/mg
O=c1c2c([nH]c3ccc(Oc4ccc(OC(F)(F)F)cc4)cc13)CCCC2 | 1 µM | pH 7.4 | 55.3 µL/min/mg
CCOCC(=O)N1C2CCC(C(=O)NCc3nc(-c4ccc(C#N)cc4)cs3)C1CC2 (stereo not shown) | 0.5 µM |  | 42 µL/min/mg
CCCCCCCCCCCCCCCC(=O)NCCOC(=O)C[C@@H](CN)CC(C)C | 1 µM | pH 7.4 | 22.9 µL/min/mg
O=c1c2ccc(Oc3cccc(OC(F)(F)F)c3)cc2[nH]c2cc(Cl)cc(F)c12 | 1 µM | pH 7.4 | 2.96 µL/min/mg
COCC(=O)N1CCC[C@H](C(=O)NCc2nc(-c3ccc(OC(F)(F)F)cc3)cs2)C1 | 0.5 µM |  | 37 µL/min/mg
